For series [1], the system named is Trypanosoma brucei. Kind of series: Antitrypanosomal activity against Trypanosoma brucei Lister 427 assessed as parasite growth inhibition measured after 72 hrs by SYBER green staining based multilabel reader analysis. Format: functional, organism-based. Conditions: Lister 427, 72 h. Summed up:
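Bloodstream-form T. b. brucei Lister 427 were screened first at 4 μM, and compounds giving >50% growth inhibition went on to eight-point dose-response. Viability was read by SYBR green after 72 h, giving EC50. At least three assay replicates were run, each in duplicate, reported as mean ± SD.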

Series [2] relates to HEK293. Nature of the series: Cytotoxicity against human HEK293 cells assessed as reduction in cell viability at 20 uM measured after 48 hrs by resazurin reagent based multilabel reader analysis. Format: toxicity. Conditions: hek293, 48 h. (In general: The colour change of resazurin is a common sign of viable cells or microbes.)
Series [3] in a line: Selectivity index, ratio of CC50 for cytotoxicity against human HEK293 cells to EC50 for antitrypanosomal activity against Trypanosoma brucei Lister 427. Format: toxicity, cell-based. Conditions: read-out: Ratio CC50/EC50.
In series [4] the test system is Trypanosoma brucei. Nature of the series: Antitrypanosomal activity against Trypanosoma brucei Lister 427 assessed as time required to kill the parasite at 0.5 to 2 uM by hemocytometer cell counting analysis. The class given is functional. Conditions: dose 0.5-2 µM. An outline of the steps:
(§1)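 Time-to-kill on bloodstream-form Lister 427 parasites. Test compound was used at 1, 2 and 4 μM, and pentamidine at 0.5, 1 and 2 μM. Parasites were counted over time by hemocytometer, with counts normalized to a DMSO negative control. Three replicates, mean ± SD.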

In series [5] the test system is Trypanosoma brucei. Kind of series: Antitrypanosomal activity against Trypanosoma brucei Lister 427 assessed as parasite growth inhibition at 4 uM measured for 2 to 48 hrs by SYBER green staining based multilabel reader analysis. The class given is functional, organism-based. The following applies: time 2-48 hrs. Summed up:
(§2)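 Washout test on bloodstream-form Lister 427 trypanosomes to tell trypanocidal from trypanostatic action. Compound at 1, 2 or 4 μM was incubated for 6, 4 or 2 h respectively, and the parasites were then washed three times. Regrowth and division were monitored for a further 48 h.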

Series [6] relates to Trypanosoma brucei. Nature of the series: Antitrypanosomal activity against Trypanosoma brucei Lister 427 assessed as parasite growth inhibition at 1 uM measured for 6 to 48 hrs by SYBER green staining based multilabel reader analysis. Format: functional, organism-based. Conditions: time 6-48 hrs. Summed up:
as §2

Series [7] concerns Trypanosoma brucei. Kind of series: Antitrypanosomal activity against Trypanosoma brucei Lister 427 assessed as parasite growth inhibition at 2 uM measured for 4 to 48 hrs by SYBER green staining based multilabel reader analysis. The class given is functional, organism-based. Conditions: time 4-48 hrs. An outline of the steps: as §2
The subject of series [8] is Trypanosoma brucei. Nature of the series: Antitrypanosomal activity against Trypanosoma brucei Lister 427 assessed as time required to kill the parasite at 2 to 4 uM by hemocytometer cell counting analysis. Format: functional. Conditions: dose 2-4 µM. Summed up:
as §1

The subject of series [9] is Trypanosoma brucei. Kind of series: Antitrypanosomal activity against Trypanosoma brucei Lister 427 assessed as time required to kill the parasite at 1 to 4 uM by hemocytometer cell counting analysis. The class given is functional. The following applies: dose 1-4 µM. An outline of the steps:
as §1

The values below come from ChEMBL document CHEMBL5236663, “Structure-activity relationship of dibenzylideneacetone analogs against the neglected disease pathogen, Trypanosoma brucei” (Bioorg Med Chem Lett, 2023).

pEC50: −log10 of the molar value. The source made the active and inactive calls. The calls are words filed in the database; no cut-off is given here. A value given as a limit tells only on which side of the number the result lay.

By pEC50 is commonly meant the negative decadic logarithm of the EC50, by convention in mol/L. Regarding `Cc1ccc(/C=C/C(=O)/C=C/c2ccccc2)cc1`, the pEC50 in series [1] was 5.43.

As usually defined, the CC50 is the concentration giving 50% cytotoxicity. For the molecule `O=C(/C=C/c1ccccc1)CC(=O)/C=C/c1ccccc1`, the pEC50 in [1] was below 5.40. Further, the CC50 in series [2] is above 20 µM.

On to `COc1cc(/C=C/C(=O)/C=C/c2cc(OC)c(OC)c(OC)c2)cc(OC)c1OC`, for which, in [1], the pEC50 is 6.44. Besides, the CC50 in [2] was found to be 0.3 µM.

As for `COc1ccc(/C=C/C(=O)/C=C/c2ccc(OC)c(OC)c2)cc1OC`, the pEC50 in [1] is 6.38. The CC50 in series [2] came to 4.55 µM. Further, the selectivity ratio in series [3] was above 10.

Turning to `COc1cc(CCC(O)CCc2cc(OC)c(OC)c(OC)c2)cc(OC)c1OC`, the negative-log EC50 (pEC50) in series [1] is below 5.40. Moreover, the cytotoxic concentration (CC50) in series [2] is above 20 µM.

For the molecule `COc1cccc(/C=C/C(=O)CC(=O)/C=C/c2cccc(OC)c2)c1`, the negative logarithm of the EC50 (pEC50) in series [1] was below 5.40. Besides, the CC50 in series [2] was above 20 µM.

On to `O=C1/C(=C/c2ccccc2F)CNC/C1=C\c1ccccc1F`, for which, in series [1], the pEC50 is 6.70. Also, the CC50 in [2] came to 3.58 µM.

As to `Cc1ccc(/C=C/C(=O)/C=C/c2ccc(C)cc2)cc1`, the negative logarithm of the EC50 (pEC50) in series [1] was below 5.40. Further, the half-maximal cytotoxic concentration (CC50) in series [2] is above 20 µM.

Regarding `COc1ccc(/C=C/C(=O)/C=C/c2ccc(OC)cc2)cc1`, the pEC50 in series [1] is below 5.40. The 50% cytotoxic concentration (CC50) in series [2] was above 20 µM.

Take `O=C(/C=C/c1ccccc1)/C=C/c1ccc(Cl)c(Cl)c1`: the pEC50 in series [1] was 5.67. For the same molecule, the CC50 in series [2] is 11.3 µM.

For the molecule `N=C(N)c1ccc(OCCCCCOc2ccc(C(=N)N)cc2)cc1` [PENTAMIDINE], the negative-log EC50 (pEC50) in series [1] is 7.92. The CC50 in series [2] was above 4 µM. The Time in series [4] was above 30 h.

In the case of `O=C(/C=C/c1ccccc1)/C=C/c1ccc(O)cc1`, in series [1], the pEC50 is 5.90. The half-maximal cytotoxic concentration (CC50) in series [2] was 5.85 µM.

As to `COc1cccc(/C=C/C(=O)/C=C/c2cccc(OC)c2)c1`, the negative-log EC50 (pEC50) in series [1] was below 5.40. The 50% cytotoxic concentration (CC50) in [2] was above 20 µM.

In the case of `COc1cc(/C=C/C(=O)CC(=O)/C=C/c2ccc(O)c(OC)c2)ccc1O` [CURCUMIN], the negative logarithm of the EC50 (pEC50) in series [1] was 5.75. Further, the CC50 in series [2] was determined as 5.56 µM.

On to `COc1cc(/C=C/C(=O)/C=C/c2ccc(O)c(OC)c2)ccc1O`, for which the negative logarithm of the EC50 (pEC50) in series [1] is 6.08. Moreover, the cytotoxic concentration (CC50) in series [2] came out at 9.74 µM.

With `O=C(/C=C/c1ccccc1)/C=C/c1cccc(O)c1`, the negative-log EC50 (pEC50) in [1] was 6.54. Besides, in series [2], the CC50 was 5.79 µM.

Take `COc1ccc(/C=C/C(=O)CC(=O)/C=C/c2ccc(OC)c(OC)c2)cc1OC` [TETRAMETHOXYCURCUMIN]: the negative logarithm of the EC50 (pEC50) in series [1] was below 5.40. For the same molecule, the CC50 in series [2] is above 20 µM.

As for `O=C(/C=C/c1ccc(Cl)c(Cl)c1)CC(=O)/C=C/c1ccc(Cl)c(Cl)c1`, in series [1], the negative logarithm of the EC50 (pEC50) is below 5.40. Also, the CC50 in series [2] was above 20 µM.

With `O=C(/C=C/c1ccccc1)/C=C/c1ccc(O)c(O)c1`, the pEC50 in series [1] is 6.43. Also, the CC50 in [2] is 5.54 µM.

Consider `COc1cc(/C=C/C(=O)/C=C/c2cc(OC)cc(OC)c2)cc(OC)c1`, for which the negative-log EC50 (pEC50) in [1] was 6.62. Moreover, the CC50 in series [2] is 1.45 µM.

On to `O=C(CCc1cccc(Br)c1)CCc1cccc(Br)c1`, for which the pEC50 in [1] was below 5.40. For the same molecule, in series [2], the CC50 is above 20 µM.

Consider `O=C(/C=C/c1ccc(F)cc1)/C=C/c1ccc(F)cc1`, for which, in series [1], the pEC50 is 5.85. Further, the CC50 in [2] is 7.64 µM.

Regarding `O=C(CCc1ccccc1Cl)CCc1ccccc1Cl`, the negative-log EC50 (pEC50) in series [1] is below 5.40. Further, the CC50 in series [2] is above 20 µM.

Consider `Cc1ccc(CCC(O)CCc2ccc(C)cc2)cc1`, for which, in series [1], the pEC50 is below 5.40. Also, the CC50 in [2] was above 20 µM.

For `O=C(/C=C/c1ccccc1)/C=C/c1ccc(Br)cc1`, the pEC50 in series [1] was 5.63. In addition, the CC50 in [2] was determined as 7.05 µM.

As for `O=C(/C=C/c1ccccc1)/C=C/c1ccc(C(F)(F)F)cc1`, the pEC50 in series [1] is 5.60. The cytotoxic concentration (CC50) in series [2] is above 20 µM.

With `O=C(/C=C/c1ccccc1Cl)/C=C/c1ccccc1Cl`, the negative logarithm of the EC50 (pEC50) in series [1] was 6.51. For the same molecule, in series [2], the cytotoxic concentration (CC50) turned out to be 4.27 µM. In series [3], the selectivity ratio was above 10.

Take `OC(CCc1ccccc1Cl)CCc1ccccc1Cl`: the pEC50 in series [1] was below 5.40. Moreover, in series [2], the CC50 was above 20 µM.

For `CN(C)c1ccc(/C=C/C(=O)/C=C/c2ccccc2)cc1`, the pEC50 in series [1] was below 5.40. Also, the 50% cytotoxic concentration (CC50) in series [2] amounted to 9.79 µM.

As for `O=C(/C=C/c1ccccc1)/C=C/c1ccc(Cl)cc1`, the pEC50 in series [1] is 5.71. In [2], the cytotoxic concentration (CC50) was above 20 µM.

As for `COc1ccc(CCC(=O)CCc2ccc(OC)c(OC)c2)cc1OC`, in series [1], the negative logarithm of the EC50 (pEC50) is below 5.40. For the same molecule, the CC50 in [2] is above 20 µM.

With `COc1cc(/C=C/C(=O)CC(=O)/C=C/c2cc(OC)c(OC)c(OC)c2)cc(OC)c1OC`, the negative logarithm of the EC50 (pEC50) in series [1] was 5.40.

On to `O=C(/C=C/c1ccccc1)/C=C/c1cccc([N+](=O)[O-])c1`, for which the result in series [5], in series [6] and in series [7] was Active. Further, the negative-log EC50 (pEC50) in [1] is 6.70. In addition, the 50% cytotoxic concentration (CC50) in [2] came to 2.88 µM. Moreover, the Time is below 6 h in [8] and below 24 h in series [9].

Turning to `COc1ccc(CCC(O)CCc2ccc(OC)c(OC)c2)cc1OC`, the pEC50 in series [1] was below 5.40. The half-maximal cytotoxic concentration (CC50) in series [2] was above 20 µM.

`Cc1ccc(CCC(=O)CCc2ccc(C)cc2)cc1`: the pEC50 in series [1] was below 5.40. For the same molecule, in [2], the CC50 was above 20 µM.

With `COc1cc(/C=C2\CCC/C(=C\c3cc(OC)cc(OC)c3)C2=O)cc(OC)c1`, the pEC50 in series [1] was below 5.40. For the same molecule, in series [2], the CC50 was 3.7 µM.

As for `COc1ccc(/C=C/C(=O)CC(=O)/C=C/c2ccc(OC)cc2OC)c(OC)c1`, in series [1], the negative logarithm of the EC50 (pEC50) is below 5.40.

With `COc1ccc(/C=C/C(=O)/C=C/c2ccc(O)c(O)c2)cc1`, the pEC50 in series [1] is 6.39. Further, the CC50 in series [2] is 6.61 µM.

As for `O=C(/C=C/c1cccc(O)c1)CC(=O)/C=C/c1cccc(O)c1`, the pEC50 in [1] is 5.48. Also, in series [2], the CC50 was 6.73 µM.

For `COc1cc(CCC(=O)CCc2cc(OC)c(OC)c(OC)c2)cc(OC)c1OC`, the pEC50 in series [1] was below 5.40. The 50% cytotoxic concentration (CC50) in [2] is above 20 µM.

Consider `OC(CCc1cccc(Br)c1)CCc1cccc(Br)c1`, for which the negative logarithm of the EC50 (pEC50) in [1] is below 5.40. Besides, the CC50 in series [2] was above 20 µM.

For the molecule `COc1cc(/C=C/C(=O)/C=C/c2ccccc2)ccc1O`, the pEC50 in series [1] is 6.18. In addition, in series [2], the half-maximal cytotoxic concentration (CC50) was found to be 5.63 µM.

For `COc1ccc(/C=C/C(=O)/C=C/c2ccccc2)cc1`, in [1], the pEC50 is below 5.40. The CC50 in series [2] is 5.49 µM.

On to `O=C(/C=C/c1cccc(Br)c1)/C=C/c1cccc(Br)c1`, for which the negative-log EC50 (pEC50) in series [1] is below 5.40. In addition, in [2], the half-maximal cytotoxic concentration (CC50) was above 20 µM.

Consider `O=C(/C=C/c1ccc(C(F)(F)F)cc1)CC(=O)/C=C/c1ccc(C(F)(F)F)cc1`, for which, in series [1], the pEC50 was below 5.40. For the same molecule, the CC50 in series [2] is above 20 µM.
